Each block holds one compound with its values, some of them ahead of it. Calls of active or inactive are those of the source. No cut-off for these calls is given here.
Key:
Collagenase 3 [1] = target: T1, Collagenase 3 (Homo sapiens, UniProt P45452); test: Inhibition of human full length recombinant MMP13 using triple-helical fTHP-15 as substrate at 40 uM after 4 hrs by FRET assay
Summary of the method: (§1)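 Inhibitors tested at 40 μM in a FRET assay with the triple-helical peptide substrate fTHP-15 (exosite-engaging), read as percent inhibition of enzyme activity. Enzyme levels: MMP-1 4 nM; MMP-2, MMP-9 and MMP-14 10 nM each; MMP-8 2 nM; MMP-13 2.3 nM.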

Collagenase 3 [2] = target: T1, Collagenase 3; test: Noncompetitive inhibition of human full length recombinant MMP13 using triple-helical fTHP-15 as substrate by Lineweaver-Burk plot analysis
Summary of the method: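 Single-inhibitor kinetic assay of MMP-13 hydrolysis of the FRET triple-helical peptide fTHP-15, which engages protease exosites. Run to obtain the inhibition constant (Ki) and the inhibition modality, following previously described methods.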

[3] = target: Disintegrin and metalloproteinase domain-containing protein 17 (Homo sapiens) (UniProt P78536); test: Inhibition of TACE at 40 uM
[4] = target: T2, Interstitial collagenase (Homo sapiens) (UniProt P03956); test: Inhibition of MMP1 expressed in Escherichia coli using triple-helical fTHP-15 as substrate at 40 uM after 4 hrs by FRET assay; summary of the method: as §1
T2 sequence (whole entry): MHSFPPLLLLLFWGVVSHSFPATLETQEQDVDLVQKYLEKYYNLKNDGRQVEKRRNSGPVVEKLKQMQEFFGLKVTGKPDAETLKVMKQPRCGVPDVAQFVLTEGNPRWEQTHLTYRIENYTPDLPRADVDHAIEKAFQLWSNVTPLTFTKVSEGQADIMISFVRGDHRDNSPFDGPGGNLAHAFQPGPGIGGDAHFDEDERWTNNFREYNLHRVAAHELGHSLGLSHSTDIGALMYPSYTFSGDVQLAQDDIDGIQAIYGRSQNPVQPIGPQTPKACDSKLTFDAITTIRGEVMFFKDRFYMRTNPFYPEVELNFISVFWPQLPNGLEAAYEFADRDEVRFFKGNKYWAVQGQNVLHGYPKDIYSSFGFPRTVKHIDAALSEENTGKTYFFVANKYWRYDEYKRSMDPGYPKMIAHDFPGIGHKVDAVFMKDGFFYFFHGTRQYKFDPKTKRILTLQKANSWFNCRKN

[5] = target: 72 kDa type IV collagenase (Homo sapiens) (UniProt P08253); test: Inhibition of human MMP2 using triple-helical fTHP-15 as substrate at 40 uM after 4 hrs by FRET assay; summary of the method: as §1
Neutrophil collagenase [6] = target: T3, Neutrophil collagenase (Homo sapiens, UniProt P22894); test: Inhibition of MMP8 expressed in CHO-K1 cells using triple-helical fTHP-15 as substrate at 40 uM after 4 hrs by FRET assay; summary of the method: as §1
Target sequence in this assay (P22894 101-467 limits assumed): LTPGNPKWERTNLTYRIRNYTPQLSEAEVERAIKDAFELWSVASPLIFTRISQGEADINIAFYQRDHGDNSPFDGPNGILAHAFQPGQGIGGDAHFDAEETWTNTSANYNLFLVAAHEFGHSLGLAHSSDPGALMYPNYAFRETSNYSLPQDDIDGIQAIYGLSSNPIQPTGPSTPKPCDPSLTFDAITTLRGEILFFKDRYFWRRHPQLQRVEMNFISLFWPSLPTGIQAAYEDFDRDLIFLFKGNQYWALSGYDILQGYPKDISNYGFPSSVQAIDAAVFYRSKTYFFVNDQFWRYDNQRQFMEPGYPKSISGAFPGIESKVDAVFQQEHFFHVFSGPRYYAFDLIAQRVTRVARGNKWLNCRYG

[7] = target: Matrix metalloproteinase-9 (Homo sapiens) (UniProt P14780); test: Inhibition of recombinant MMP9 using triple-helical fTHP-15 as substrate at 40 uM after 4 hrs by FRET assay; summary of the method: as §1
[8] = target: Matrix metalloproteinase-14 (Homo sapiens) (UniProt P50281); test: Inhibition of MMP14 using triple-helical fTHP-15 as substrate at 40 uM after 4 hrs by FRET assay; summary of the method: as §1
Interstitial collagenase = target: T4, Interstitial collagenase (Homo sapiens, UniProt P03956); test: Inhibition of MMP1 expressed in Escherichia coli using triple-helical fTHP-15 as substrate after 4 hrs by FRET assay
T4 sequence (P03956 whole entry): T2 sequence (whole entry)

Neutrophil collagenase [9] = target: T3, Neutrophil collagenase; test: Inhibition of MMP8 expressed in CHO-K1 cells using triple-helical fTHP-15 as substrate after 4 hrs by FRET assay; format: cell-based
Target sequence in this assay (P22894 whole entry): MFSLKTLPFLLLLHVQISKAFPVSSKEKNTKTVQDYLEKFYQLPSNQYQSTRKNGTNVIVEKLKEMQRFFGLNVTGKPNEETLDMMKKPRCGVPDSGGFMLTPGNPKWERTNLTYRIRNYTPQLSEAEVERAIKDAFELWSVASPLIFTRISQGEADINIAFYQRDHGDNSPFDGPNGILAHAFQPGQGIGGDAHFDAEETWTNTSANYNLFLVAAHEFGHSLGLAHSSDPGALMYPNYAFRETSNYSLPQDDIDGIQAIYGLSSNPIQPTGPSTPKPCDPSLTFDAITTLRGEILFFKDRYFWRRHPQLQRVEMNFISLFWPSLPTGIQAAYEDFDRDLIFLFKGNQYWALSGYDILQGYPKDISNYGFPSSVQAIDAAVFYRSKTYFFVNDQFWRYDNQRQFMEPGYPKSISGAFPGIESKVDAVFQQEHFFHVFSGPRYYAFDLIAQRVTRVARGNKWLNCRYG

[10] = target: T2, Interstitial collagenase (Homo sapiens); test: Inhibition of MMP1 expressed in Escherichia coli assessed as residual activity using Knight SSP as substrate at 100 uM after 1.5 to 4 hrs by spectrofluorometric analysis relative to control
[11] = target: 72 kDa type IV collagenase (Homo sapiens) (UniProt P08253); test: Inhibition of human MMP2 assessed as residual activity using Knight SSP as substrate at 100 uM after 1.5 to 4 hrs by spectrofluorometric analysis relative to control
[12] = target: Stromelysin-1 (Homo sapiens) (UniProt P08254); test: Inhibition of MMP3 expressed in Escherichia coli assessed as residual activity using Knight SSP as substrate at 100 uM after 1.5 to 4 hrs by spectrofluorometric analysis relative to control
Neutrophil collagenase [13] = target: T3, Neutrophil collagenase; test: Inhibition of MMP8 expressed in CHO-K1 cells assessed as residual activity using Knight SSP as substrate at 100 uM after 1.5 to 4 hrs by spectrofluorometric analysis relative to control; format: cell-based
Target sequence in this assay (P22894 101-467 limits assumed): as the sequence (P22894 101-467 limits assumed) above

[14] = target: Macrophage metalloelastase (Homo sapiens) (UniProt P39900); test: Inhibition of MMP12 assessed as residual activity using Knight SSP as substrate at 100 uM after 1.5 to 4 hrs by spectrofluorometric analysis relative to control
Collagenase 3 [15] = target: T1, Collagenase 3; test: Inhibition of human full length recombinant MMP13 assessed as residual activity using Knight SSP as substrate at 100 uM after 1.5 to 4 hrs by spectrofluorometric analysis relative to control
[16] = target: Matrix metalloproteinase-14 (Homo sapiens) (UniProt P50281); test: Inhibition of MMP14 assessed as residual activity using Knight SSP as substrate at 100 uM after 1.5 to 4 hrs by spectrofluorometric analysis relative to control
[17] = target: T5, Matrix metalloproteinase-20 (Homo sapiens) (UniProt O60882); test: Inhibition of MMP20 assessed as residual activity using Knight SSP as substrate at 100 uM after 1.5 to 4 hrs by spectrofluorometric analysis relative to control
T5 sequence (whole entry): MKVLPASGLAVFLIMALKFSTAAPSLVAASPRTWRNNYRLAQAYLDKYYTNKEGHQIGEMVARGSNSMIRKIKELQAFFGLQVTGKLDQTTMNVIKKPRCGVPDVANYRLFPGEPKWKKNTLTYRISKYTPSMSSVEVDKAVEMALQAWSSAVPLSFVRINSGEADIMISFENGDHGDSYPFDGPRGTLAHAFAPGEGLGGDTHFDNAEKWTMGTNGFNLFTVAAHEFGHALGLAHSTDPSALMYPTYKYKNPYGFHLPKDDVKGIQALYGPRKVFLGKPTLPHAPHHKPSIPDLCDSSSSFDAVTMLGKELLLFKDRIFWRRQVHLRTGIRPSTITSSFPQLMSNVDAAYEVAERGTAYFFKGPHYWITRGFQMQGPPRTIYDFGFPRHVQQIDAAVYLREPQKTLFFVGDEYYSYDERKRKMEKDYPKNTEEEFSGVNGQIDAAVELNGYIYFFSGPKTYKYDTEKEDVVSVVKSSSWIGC

Sequence of Stromelysin-1 (Homo sapiens) (P08254 100-477 limits assumed): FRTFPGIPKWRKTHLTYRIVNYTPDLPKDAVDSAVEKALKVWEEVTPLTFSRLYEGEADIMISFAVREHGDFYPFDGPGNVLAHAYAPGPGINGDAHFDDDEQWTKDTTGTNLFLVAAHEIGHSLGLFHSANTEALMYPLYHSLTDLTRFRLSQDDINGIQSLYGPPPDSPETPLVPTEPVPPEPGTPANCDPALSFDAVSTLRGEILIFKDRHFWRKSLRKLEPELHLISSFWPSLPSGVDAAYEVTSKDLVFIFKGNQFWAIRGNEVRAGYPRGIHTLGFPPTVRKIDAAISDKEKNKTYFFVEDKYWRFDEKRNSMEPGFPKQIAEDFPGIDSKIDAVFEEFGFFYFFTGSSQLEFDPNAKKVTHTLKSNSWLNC
Sequence of 72 kDa type IV collagenase (Homo sapiens) (P08253 110-660 limits assumed): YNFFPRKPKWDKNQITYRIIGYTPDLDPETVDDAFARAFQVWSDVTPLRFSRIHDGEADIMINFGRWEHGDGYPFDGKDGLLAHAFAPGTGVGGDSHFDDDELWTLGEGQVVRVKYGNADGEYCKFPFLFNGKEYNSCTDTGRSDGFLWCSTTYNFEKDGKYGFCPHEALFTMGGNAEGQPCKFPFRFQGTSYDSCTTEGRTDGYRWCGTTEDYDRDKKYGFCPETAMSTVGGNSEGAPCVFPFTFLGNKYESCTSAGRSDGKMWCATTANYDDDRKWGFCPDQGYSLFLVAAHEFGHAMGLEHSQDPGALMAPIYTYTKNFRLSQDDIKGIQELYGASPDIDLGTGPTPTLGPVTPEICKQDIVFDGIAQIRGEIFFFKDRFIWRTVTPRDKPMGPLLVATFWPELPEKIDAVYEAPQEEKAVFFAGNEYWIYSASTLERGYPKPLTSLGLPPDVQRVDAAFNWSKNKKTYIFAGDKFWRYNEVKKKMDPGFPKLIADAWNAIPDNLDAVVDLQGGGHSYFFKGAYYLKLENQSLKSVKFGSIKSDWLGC
Sequence of Disintegrin and metalloproteinase domain-containing protein 17 (Homo sapiens) (P78536 whole entry, the tested form may be a part): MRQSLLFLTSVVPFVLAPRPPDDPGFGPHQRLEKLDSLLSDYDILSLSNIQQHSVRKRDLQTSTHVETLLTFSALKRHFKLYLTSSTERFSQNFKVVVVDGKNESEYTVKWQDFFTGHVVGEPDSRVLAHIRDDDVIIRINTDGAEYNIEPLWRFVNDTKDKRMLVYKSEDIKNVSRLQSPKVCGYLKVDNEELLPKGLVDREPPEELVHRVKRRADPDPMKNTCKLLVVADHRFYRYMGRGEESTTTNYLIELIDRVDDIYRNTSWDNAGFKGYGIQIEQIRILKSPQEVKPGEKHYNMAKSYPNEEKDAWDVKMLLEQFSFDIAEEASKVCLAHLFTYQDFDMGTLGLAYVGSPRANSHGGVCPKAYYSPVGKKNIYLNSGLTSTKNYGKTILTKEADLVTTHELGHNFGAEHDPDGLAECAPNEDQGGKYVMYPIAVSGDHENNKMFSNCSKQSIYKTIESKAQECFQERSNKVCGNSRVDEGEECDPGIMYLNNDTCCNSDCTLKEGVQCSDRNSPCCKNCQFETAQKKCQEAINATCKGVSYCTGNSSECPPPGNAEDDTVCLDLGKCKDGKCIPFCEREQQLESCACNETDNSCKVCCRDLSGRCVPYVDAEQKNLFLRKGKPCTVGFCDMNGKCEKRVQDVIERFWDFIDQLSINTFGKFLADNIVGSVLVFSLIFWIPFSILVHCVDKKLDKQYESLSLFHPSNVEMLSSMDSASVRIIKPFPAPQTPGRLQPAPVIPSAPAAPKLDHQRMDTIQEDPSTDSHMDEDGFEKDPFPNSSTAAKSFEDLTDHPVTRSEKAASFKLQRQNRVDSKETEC
Sequence of Macrophage metalloelastase (Homo sapiens) (P39900 106-470 limits assumed): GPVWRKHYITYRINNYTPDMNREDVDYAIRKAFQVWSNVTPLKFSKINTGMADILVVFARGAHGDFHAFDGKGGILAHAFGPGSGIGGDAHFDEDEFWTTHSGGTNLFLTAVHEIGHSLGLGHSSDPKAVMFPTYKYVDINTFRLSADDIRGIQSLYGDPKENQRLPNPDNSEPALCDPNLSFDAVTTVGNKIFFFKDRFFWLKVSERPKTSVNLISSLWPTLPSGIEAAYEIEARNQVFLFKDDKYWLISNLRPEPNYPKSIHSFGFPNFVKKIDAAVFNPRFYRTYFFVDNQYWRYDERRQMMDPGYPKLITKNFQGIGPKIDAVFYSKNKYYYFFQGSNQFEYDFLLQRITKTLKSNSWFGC
Sequence of Matrix metalloproteinase-9 (Homo sapiens) (P14780 whole entry): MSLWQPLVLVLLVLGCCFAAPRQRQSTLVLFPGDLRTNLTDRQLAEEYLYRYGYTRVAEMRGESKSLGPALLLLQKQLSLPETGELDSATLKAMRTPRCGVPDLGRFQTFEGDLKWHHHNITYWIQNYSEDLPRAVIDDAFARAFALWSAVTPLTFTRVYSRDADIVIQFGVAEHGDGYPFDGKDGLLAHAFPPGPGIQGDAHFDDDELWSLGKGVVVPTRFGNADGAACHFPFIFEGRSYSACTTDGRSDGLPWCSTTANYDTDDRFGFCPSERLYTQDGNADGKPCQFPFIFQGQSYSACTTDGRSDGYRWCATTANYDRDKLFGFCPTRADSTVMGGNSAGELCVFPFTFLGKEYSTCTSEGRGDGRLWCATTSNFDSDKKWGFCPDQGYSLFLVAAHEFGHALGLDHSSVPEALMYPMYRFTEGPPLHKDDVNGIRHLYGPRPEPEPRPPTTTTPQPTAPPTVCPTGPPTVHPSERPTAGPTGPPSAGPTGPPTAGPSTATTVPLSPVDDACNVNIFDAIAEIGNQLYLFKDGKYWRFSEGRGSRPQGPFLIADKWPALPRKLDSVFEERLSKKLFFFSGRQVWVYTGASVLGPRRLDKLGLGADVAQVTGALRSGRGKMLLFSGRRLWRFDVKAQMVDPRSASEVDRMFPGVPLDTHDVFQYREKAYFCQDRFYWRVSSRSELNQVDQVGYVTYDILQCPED

inhibition (Collagenase 3 [1]): 32.9%
SMILES: Cc1cc(=O)[nH]c(SCc2ccc(Cl)cc2)n1

inhibition (Collagenase 3 [1]): 49.1%
Ki (Collagenase 3 [2]): 3800 nM
inhibition [3]: inactive
inhibition [4]: 0%
inhibition [5]: 25%
inhibition (Neutrophil collagenase [6]): 17%
inhibition [7]: 10%
inhibition [8]: 22%
IC50 (Interstitial collagenase): > 40 µM
IC50 (Neutrophil collagenase [9]): > 40 µM
Activity [10]: 92.7%
Activity [11]: 83%
Activity [12]: 96%
Activity (Neutrophil collagenase [13]): 81.7%
Activity [14]: 91.6%
Activity (Collagenase 3 [15]): 44%
Activity [16]: 107%
Activity [17]: 105%
SMILES: Oc1nc(SCc2ccc(Cl)cc2)nc2c1CCC2

inhibition (Collagenase 3 [1]): 37.7%
SMILES: O=c1[nH]c(SCc2ccc(Cl)cc2)nc2c1C(Cc1ccccc1)CC2 (stereo not given)

inhibition (Collagenase 3 [1]): inactive
SMILES: CC(=O)Nc1c(O)nc(SCc2ccc(Cl)cc2)nc1O

inhibition (Collagenase 3 [1]): 36.6%
SMILES: Oc1nc(SCc2ccc(Cl)cc2)nc2ccsc12

inhibition (Collagenase 3 [1]): inactive
SMILES: Oc1[nH]c(SCc2ccc(Cl)cc2)nc2nncc1-2

inhibition (Collagenase 3 [1]): 55.8%
inhibition (Neutrophil collagenase [6]): 20%
SMILES: Cc1nc(SCc2ccc(Br)cc2)nc(O)c1C

inhibition (Collagenase 3 [1]): 37%
SMILES: Nc1cc(O)nc(SCc2ccc(Cl)cc2)n1

inhibition (Collagenase 3 [1]): 31.2%
SMILES: O=S(=O)(Nc1cc(O)nc(SCc2ccc(Cl)cc2)n1)c1ccccc1

inhibition (Collagenase 3 [1]): inactive
SMILES: CCCc1cc(O)nc(SCc2ccc(Cl)cc2)n1

inhibition (Collagenase 3 [1]): inactive
SMILES: Oc1nc(SCc2ccc(Cl)cc2)nc2ccccc12

inhibition (Collagenase 3 [1]): 30.5%
SMILES: Cc1ccccc1S(=O)(=O)Nc1cc(=O)[nH]c(SCc2ccc(Cl)cc2)n1

inhibition (Collagenase 3 [1]): inactive
SMILES: O=c1[nH]c(SCc2ccc(Cl)cc2)nc(O)c1Cc1ccccc1

Further lines, the compound ahead of its results:

SMILES: C#CCSc1nc2c(c(=O)[nH]1)CCC2
inhibition (Collagenase 3 [1]): 10.3%

SMILES: O=C(CSc1nc2c(c(=O)[nH]1)CCC2)c1ccccc1
inhibition (Collagenase 3 [1]): inactive

SMILES: CS(=O)(=O)c1ccc(CSc2nc3c(c(=O)[nH]2)CCC3)cc1
inhibition (Collagenase 3 [1]): 46.7%

SMILES: O=c1[nH]c(SCCCc2ccccc2)nc2c1CCC2
inhibition (Collagenase 3 [1]): 7.2%

SMILES: CCCCSc1nc(O)c2c(n1)CCC2
inhibition (Collagenase 3 [1]): 17.1%

SMILES: O=c1[nH]c(SCCc2ccccc2)nc2c1CCC2
inhibition (Collagenase 3 [1]): 7.7%

SMILES: O=C(O)c1ccc(CSc2nc3c(c(=O)[nH]2)CCC3)cc1
inhibition (Collagenase 3 [1]): 2.2%

SMILES: Cc1ccc(CSc2nc(O)c3c(n2)CCC3)cc1
inhibition (Collagenase 3 [1]): 67%
inhibition [3]: inactive
inhibition [4]: 0%
inhibition [5]: 19%
inhibition (Neutrophil collagenase [6]): 0%
inhibition [7]: 7%
inhibition [8]: 20%
Activity [10]: 106%
Activity [11]: 97.6%
Activity [12]: 100%
Activity (Neutrophil collagenase [13]): 106%
Activity [14]: 77.3%
Activity (Collagenase 3 [15]): 38.6%
Activity [16]: 100%
Activity [17]: 101%

SMILES: O=C(CSc1nc2c(c(=O)[nH]1)C(Cc1ccccc1)CC2)c1ccccc1 (stereo not given)
inhibition (Collagenase 3 [1]): 16%

SMILES: O=c1[nH]c(SCc2coc(-c3cccc(Cl)c3)n2)nc2c1CCC2
inhibition (Collagenase 3 [1]): inactive

SMILES: Cc1cccc(CSc2nc3c(c(=O)[nH]2)CCC3)c1
inhibition (Collagenase 3 [1]): 45.2%

SMILES: O=c1[nH]c(SCc2ccc(OC(F)(F)F)cc2)nc2c1CCC2
inhibition (Collagenase 3 [1]): 34.4%

SMILES: Cc1ccc(CSc2nc3c(c(=O)[nH]2)CCC3)cc1
Ki (Collagenase 3 [2]): 824 nM
IC50 (Interstitial collagenase): > 40 µM
IC50 (Neutrophil collagenase [9]): > 40 µM

SMILES: Cc1oc(-c2cccc(Cl)c2)cc1CSc1nc2c(c(=O)[nH]1)CCC2
inhibition (Collagenase 3 [1]): inactive

SMILES: COC(=O)c1ccc(CSc2nc3c(c(=O)[nH]2)CCC3)cc1
inhibition (Collagenase 3 [1]): 61%
Ki (Collagenase 3 [2]): 1530 nM
inhibition [3]: inactive
inhibition [4]: 0%
inhibition [5]: 26%
inhibition (Neutrophil collagenase [6]): 8%
inhibition [7]: 16%
inhibition [8]: 31%
IC50 (Interstitial collagenase): > 40 µM
IC50 (Neutrophil collagenase [9]): > 40 µM
Activity [10]: 102%
Activity [11]: 84.7%
Activity [12]: 100%
Activity (Neutrophil collagenase [13]): 93.8%
Activity [14]: 80.6%
Activity (Collagenase 3 [15]): 35.1%
Activity [16]: 104%
Activity [17]: 96.4%

SMILES: Cc1cccc(CSc2nc(O)c3c(n2)CCCC3)c1
inhibition (Collagenase 3 [1]): inactive

From ChEMBL document CHEMBL1938243, “Identification of novel, exosite-binding matrix metalloproteinase-13 inhibitor scaffolds” (Bioorg Med Chem Lett, 2011)
